Experimental data reported in ChEMBL document CHEMBL2157980, “Discovery of SCH 900229, a Potent Presenilin 1 Selective γ-Secretase Inhibitor for the Treatment of Alzheimer's Disease” (ACS Med Chem Lett, 2012).
One block for each compound: values may come before it. The source made the active and inactive calls. No cut-off for these calls is given here.

Experiments:
Mus musculus [1] = experiment: Antialzheimer activity in transgenic CRND8 mouse assessed as increase of amyloid beta-40 level in plasma at 30 mg/kg, po after 3 hrs; format: functional
Summary of the method: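 CRND8 mice were dosed orally at 30 mg/kg. Aβ40 in plasma and cortex was measured 3 h post-dose and reported as % change, negative for lowering and positive for increase.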

Presenilin-2 = Presenilin-2 (Homo sapiens, UniProt P49810); experiment: Inhibition of PS2 gamma-secretase expressed in HEK cells harboring Awe-Lon gene assessed as reduction of amyloid beta-42 production; format: cell-based, HEK293
Chain of Presenilin-2 (P49810 1-297 limits assumed): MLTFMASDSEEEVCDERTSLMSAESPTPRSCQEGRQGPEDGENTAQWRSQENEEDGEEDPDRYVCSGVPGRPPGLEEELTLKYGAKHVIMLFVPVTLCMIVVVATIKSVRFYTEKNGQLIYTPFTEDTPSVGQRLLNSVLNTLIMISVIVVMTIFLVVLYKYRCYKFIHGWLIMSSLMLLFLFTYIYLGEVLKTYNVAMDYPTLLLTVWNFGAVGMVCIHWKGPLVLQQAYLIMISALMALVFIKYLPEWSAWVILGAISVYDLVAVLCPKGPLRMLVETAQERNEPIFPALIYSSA
Chain of Presenilin-2 (P49810 298-448 limits assumed): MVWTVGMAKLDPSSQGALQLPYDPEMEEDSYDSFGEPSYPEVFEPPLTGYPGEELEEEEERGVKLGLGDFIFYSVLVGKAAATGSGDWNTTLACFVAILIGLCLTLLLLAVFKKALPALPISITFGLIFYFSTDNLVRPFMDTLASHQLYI

Presenilin-1 [2] = molecular target: T1, Presenilin-1 (Homo sapiens, UniProt P49768); experiment: Inhibition of PS1 gamma-secretase assessed as reduction of amyloid beta-40 production by membrane based assay
Summary of the method: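 Aβ40 production was measured in a membrane-based assay. IC50 was the average of at least two measurements, with standard deviation 20%.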

[3] = Selectivity ratio of IC50 for PS2 gamma-secretase to IC50 for PS1 gamma-secretase
Summary of the method: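 Inhibitors were tested against reconstituted γ-secretase complexes containing PS1 or PS2. The result is expressed as the PS2/PS1 ratio of IC50 values.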

Presenilin-1 [4] = molecular target: T1, Presenilin-1; experiment: Inhibition of PS1 gamma-secretase expressed in HEK cells harboring Awe-Lon gene assessed as reduction of amyloid beta-40 production; format: cell-based, HEK293
Summary of the method: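 Cell-based Aβ40 production assay in HEK293 cells carrying APP Awe-Lon. IC50 was the average of at least two determinations, with standard deviation 20%.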

Mus musculus [5] = experiment: Antialzheimer activity in B6C3F1 mouse assessed as reduction of amyloid beta-40 level in cortex at 10 mg/kg, po after 3 hrs; format: functional; set-up: scale not given: the % may be the effect or the level left
Summary of the method: (§1)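 B6C3F1 mice were dosed orally at 10 or 30 mg/kg. Aβ40 in plasma and cortex was measured 3 h after dosing and expressed as % change, with lowering shown as negative.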

Mus musculus [6] = experiment: Antialzheimer activity in B6C3F1 mouse assessed as reduction of amyloid beta-40 level in plasma at 10 mg/kg, po after 3 hrs; format: functional; set-up: scale not given: the % may be the effect or the level left; summary of the method: as §1
[7] = Tmax in dog at 5 mg/kg, po administered with 0.4% HPMC; conditions: in vivo
[8] = Oral bioavailability in dog at 5 mg/kg administered with 0.4% HPMC; conditions: in vivo
Canis familiaris [9] = organism: Canis familiaris; experiment: Antialzheimer activity in dog assessed as decrease of amyloid beta-40 level in CSF; format: functional, organism-based; conditions: Canis lupus familiaris
Mus musculus [10] = experiment: Antialzheimer activity in po dosed transgenic CRND8 mouse assessed as decrease of amyloid beta-40 level in plasma after 3 hrs; format: functional
Summary of the method: (§2)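 CRND8 mice received a single acute oral dose. Plasma and cortical Aβ40 were measured at the 3 h time point, and ED50 was derived from the dose response.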

[11] = Oral bioavailability in monkey at 5 mg/kg administered with 0.4% HPMC; conditions: rhesus monkey, in vivo
[12] = Volume of distribution at steady state in rat at 5 mg/kg, iv administered with 20% HPbetaCD; format: ADME, organism-based; set-up: dose 5 mg/kg, route intravenous; conditions: in vivo, read-out: Vdss
Summary of the method: (§3)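 CL and Vd(ss) came from iv administration at 5 mg/kg in rat and 2.5 mg/kg each in monkey and dog. Values are averages of three animals per species.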

Canis familiaris [13] = organism: Canis familiaris; experiment: Antialzheimer activity in dog assessed as decrease of amyloid beta-40 level in cortex; format: functional, organism-based; conditions: Canis lupus familiaris
Mus musculus [14] = experiment: Toxicity in po dosed transgenic CRND8 mouse assessed as intestinal goblet cell hyperplasia administered bid for 6 days; format: organism-based; conditions: in vivo, 144 h
Summary of the method: (§4)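 In the same subchronic design (oral BID dosing for 6 days in CRND8 mice), Notch-related effects were examined as thymus size reduction and intestinal goblet cell hyperplasia.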

[15] = Tmax in monkey at 5 mg/kg, po administered with 0.4% HPMC; conditions: rhesus monkey, in vivo
[16] = AUC (0 to infinity) in monkey at 5 mg/kg, po administered with 0.4% HPMC; conditions: rhesus monkey, plasma
[17] = Volume of distribution at steady state in monkey at 2.5 mg/kg, iv administered with 0.4% HPMC; format: ADME, organism-based, Macaca mulatta; set-up: dose 2.5 mg/kg, route intravenous; conditions: rhesus monkey, in vivo, read-out: Vdss; summary of the method: as §3
Canis familiaris [18] = organism: Canis familiaris; experiment: Antialzheimer activity in dog assessed as decrease of amyloid beta-40 level in plasma; format: functional, organism-based; conditions: Canis lupus familiaris
Mus musculus [19] = experiment: Antialzheimer activity in po dosed transgenic CRND8 mouse assessed as decrease of amyloid beta-40 level in cortex administered bid for 6 days; format: functional; conditions: 144 h
Summary of the method: (§5)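 In a subchronic study, CRND8 mice were dosed orally BID for 6 days. Aβ40 lowering in plasma and cortex was measured, and ED50 was derived.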

[20] = Half life in rat at 10 mg/kg, po administered with 20% HPbetaCD; format: ADME, organism-based; set-up: dose 10 mg/kg, route oral; conditions: in vivo
Summary of the method: (§6)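 Rats (n = 3) were dosed orally at 10 mg/kg in either 20% HPβCD or 0.4% HPMC. AUC(0−∞), Cmax, Tmax and T1/2 were taken from the oral profile, with averaged values. Bioavailability (F) was referenced to iv dosing at 5 mg/kg.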

[21] = Cmax in rat at 10 mg/kg, po administered with 20% HPbetaCD; format: ADME, organism-based; set-up: dose 10 mg/kg, route oral; conditions: in vivo; summary of the method: as §6
[22] = Tmax in rat at 10 mg/kg, po administered with 0.4% HPMC; format: ADME, organism-based; set-up: dose 10 mg/kg, route oral; conditions: in vivo; summary of the method: as §6
[23] = Cmax in monkey at 5 mg/kg, po administered with 0.4% HPMC; conditions: rhesus monkey, in vivo
[24] = Volume of distribution at steady state in rat at 5 mg/kg, iv administered with 0.4% HPMC; format: ADME, organism-based; set-up: dose 5 mg/kg, route intravenous; conditions: in vivo, read-out: Vdss; summary of the method: as §3
[25] = AUC (0 to infinity) in dog at 5 mg/kg, po administered with 0.4% HPMC; conditions: plasma
[26] = Half life in monkey at 5 mg/kg, po administered with 0.4% HPMC; conditions: rhesus monkey, in vivo
[27] = AUC (0 to infinity) in rat at 10 mg/kg, po administered with 0.4% HPMC; format: ADME, organism-based; set-up: time infinity, dose 10 mg/kg, route oral; conditions: plasma; summary of the method: as §6
[28] = Oral bioavailability in rat at 10 mg/kg administered with 0.4% HPMC; format: ADME, organism-based; conditions: in vivo; summary of the method: as §6
Mus musculus [29] = experiment: Antialzheimer activity in B6C3F1 mouse assessed as reduction of amyloid beta-40 level in plasma at 30 mg/kg, po after 3 hrs; format: functional; set-up: scale not given: the % may be the effect or the level left; summary of the method: as §1
[30] = Oral bioavailability in rat at 10 mg/kg administered with 20% HPbetaCD; format: ADME, organism-based; conditions: in vivo; summary of the method: as §6
[31] = AUC (0 to infinity) in rat at 10 mg/kg, po administered with 20% HPbetaCD; format: ADME, organism-based; set-up: time infinity, dose 10 mg/kg, route oral; conditions: plasma; summary of the method: as §6
Mus musculus [32] = experiment: Toxicity in po dosed transgenic CRND8 mouse assessed as reduction in thymus size administered bid for 6 days; format: organism-based; conditions: in vivo, 144 h; summary of the method: as §4
[33] = Tmax in rat at 10 mg/kg, po administered with 20% HPbetaCD; format: ADME, organism-based; set-up: dose 10 mg/kg, route oral; conditions: in vivo; summary of the method: as §6
Mus musculus [34] = experiment: Antialzheimer activity in po dosed transgenic CRND8 mouse assessed as decrease of amyloid beta-40 level in cortex after 3 hrs; format: functional; summary of the method: as §2
[35] = Cmax in dog at 5 mg/kg, po administered with 0.4% HPMC; conditions: in vivo
[36] = Half life in rat at 10 mg/kg, po administered with 0.4% HPMC; format: ADME, organism-based; set-up: dose 10 mg/kg, route oral; conditions: in vivo; summary of the method: as §6
[37] = Clearance in rat at 5 mg/kg, iv administered with 0.4% HPMC; format: ADME, organism-based; set-up: dose 5 mg/kg, route intravenous; conditions: in vivo; summary of the method: as §3
Mus musculus [38] = experiment: Antialzheimer activity in B6C3F1 mouse assessed as reduction of amyloid beta-40 level in cortex at 30 mg/kg, po after 3 hrs; format: functional; set-up: scale not given: the % may be the effect or the level left; summary of the method: as §1
Presenilin-1 [39] = molecular target: T1, Presenilin-1; experiment: Inhibition of PS1 gamma-secretase expressed in HEK cells harboring Awe-Lon gene assessed as notch cleavage; format: cell-based, HEK293
[40] = Cmax in rat at 10 mg/kg, po administered with 0.4% HPMC; format: ADME, organism-based; set-up: dose 10 mg/kg, route oral; conditions: in vivo; summary of the method: as §6
Mus musculus [41] = experiment: Antialzheimer activity in po dosed transgenic CRND8 mouse assessed as decrease of amyloid beta-40 level in plasma administered bid for 6 days; format: functional; conditions: 144 h; summary of the method: as §5
[42] = Clearance in monkey at 2.5 mg/kg, iv administered with 0.4% HPMC; format: ADME, organism-based, Macaca mulatta; set-up: dose 2.5 mg/kg, route intravenous; conditions: rhesus monkey, in vivo; summary of the method: as §3
[43] = Volume of distribution at steady state in dog at 2.5 mg/kg, iv administered with 0.4% HPMC; format: ADME, organism-based, Canis lupus familiaris; set-up: dose 2.5 mg/kg, route intravenous; conditions: in vivo, read-out: Vdss; summary of the method: as §3
[44] = Clearance in rat at 5 mg/kg, iv administered with 20% HPbetaCD; format: ADME, organism-based; set-up: dose 5 mg/kg, route intravenous; conditions: in vivo; summary of the method: as §3
[45] = Clearance in dog at 2.5 mg/kg, iv administered with 0.4% HPMC; format: ADME, organism-based, Canis lupus familiaris; set-up: dose 2.5 mg/kg, route intravenous; conditions: in vivo; summary of the method: as §3
[46] = Half life in dog at 5 mg/kg, po administered with 0.4% HPMC; conditions: in vivo

Compound: CNC(=O)OCC[C@@H]1OCC[C@@]2(S(=O)(=O)c3ccc(Cl)cc3)c3c(F)ccc(F)c3OC[C@@H]12 (racemic)
IC50 (Presenilin-2): 6 nM
IC50 (Presenilin-1 [2]): 8 nM
Ratio IC50 [3]: 3
IC50 (Presenilin-1 [4]): 8 nM

Compound: CCNC(=O)OCC[C@@H]1OCC[C@@]2(S(=O)(=O)c3ccc(Cl)cc3)c3c(F)ccc(F)c3OC[C@@H]12 (racemic)
IC50 (Presenilin-2): 20 nM
IC50 (Presenilin-1 [2]): 24 nM
IC50 (Presenilin-1 [4]): 48 nM

Compound: O=S(=O)(c1ccc(Cl)cc1)[C@@]12CCO[C@@H](CCO)[C@@H]1COc1c(F)ccc(F)c12
IC50 (Presenilin-2): 8 nM
IC50 (Presenilin-1 [2]): 20 nM
IC50 (Presenilin-1 [4]): 18 nM

Compound: CC(C)S(=O)(=O)CC[C@@H]1OCC[C@@]2(S(=O)(=O)c3ccc(Cl)cc3)c3c(F)ccc(F)c3OC[C@@H]12
Activity (Mus musculus [5]): 58%
IC50 (Presenilin-2): 3 nM
IC50 (Presenilin-1 [2]): 6 nM
IC50 (Presenilin-1 [4]): 8 nM
Activity (Mus musculus [6]): 2%

Continued by falling IC50 (Presenilin-2), values first:

IC50 (Presenilin-2): 16 nM
IC50 (Presenilin-1 [2]): 22 nM
Ratio IC50 [3]: 6
IC50 (Presenilin-1 [4]): 37 nM
Compound: N#CCC[C@@H]1OCC[C@@]2(S(=O)(=O)c3ccc(Cl)cc3)c3c(F)ccc(F)c3OC[C@@H]12 (racemic)
Activity (Mus musculus [1]): 18%

Tmax [7]: 2 h
IC50 (Presenilin-2): 1 nM
bioavailability [8]: 86%
bioavailability [11]: 45%
Vd [12]: 5.4 L/kg
Tmax [15]: 1.7 h
AUC(0-inf) [16]: 8.9 µM·h
Vd [17]: 1.9 L/kg
half-life [20]: 1.1 h
Cmax [21]: 650 nM
IC50 (Presenilin-1 [2]): 1.3 nM
Tmax [22]: 0.3 h
Cmax [23]: 1390 nM
Vd [24]: 3.4 L/kg
AUC(0-inf) [25]: 85.6 µM·h
half-life [26]: 4.6 h
AUC(0-inf) [27]: 1 µM·h
bioavailability [28]: 6.4%
bioavailability [30]: 29%
AUC(0-inf) [31]: 1.4 µM·h
Tmax [33]: 0.7 h
Cmax [35]: 2740 nM
half-life [36]: 1 h
Ratio IC50 [3]: 25
clearance [37]: 20.8 mL/min/kg
IC50 (Presenilin-1 [39]): 46 nM
IC50 (Presenilin-1 [4]): 4 nM
Cmax [40]: 240 nM
clearance [42]: 8.2 mL/min/kg
Vd [43]: 3.1 L/kg
clearance [44]: 69 mL/min/kg
clearance [45]: 1.7 mL/min/kg
half-life [46]: 23.9 h
Compound: CS(=O)(=O)CC[C@@H]1OCC[C@@]2(S(=O)(=O)c3ccc(Cl)cc3)c3c(F)ccc(F)c3OC[C@@H]12
Activity (Canis familiaris [9]): Active
ED50 (Mus musculus [10]): 0.5 mg/kg
Activity (Canis familiaris [13]): Active
Activity (Mus musculus [14]): Non-toxic
Activity (Canis familiaris [18]): Active
ED50 (Mus musculus [19]): 0.3 mg/kg
Activity (Mus musculus [29]): 89%
Activity (Mus musculus [32]): Non-toxic
ED50 (Mus musculus [34]): 0.4 mg/kg
Activity (Mus musculus [38]): 78%
ED50 (Mus musculus [41]): 0.4 mg/kg
